Active and inactive are the calls of the source. The calls are words filed in the database; no cut-off is given here.

One data set deals with Chikungunya virus. Nature of the data set: Antiviral activity against CHIKV infected in African green monkey Vero cells assessed as reduction in viral titre measured at 36 hrs post infection. Format: functional, organism-based.
The subject of data set [1] is Respiratory syncytial virus. Nature of the data set: Antiviral activity against RSV infected in African green monkey Vero cells assessed as inhibition of viral replication measured after 5 to 7 days by plaque formation assay. The note with it: human respiratory syncytial virus. The format is functional, organism-based. In short, it runs like this: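 Vero cells at 2×10^4/well were cultured 18 h, then infected with RSV at 2000 TCID50/ml. Compound (0.01–20 µM) was added immediately. Viral amount was measured by plaque formation assay.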

Data set [2] can be described thus: Cytotoxicity against African green monkey Vero cells infected with CHIKV assessed as decrease in cell viability after 48 hrs by WST1 assay. The format is cell-based. The conditions noted are these: chlorocebus sabaeus. In short, it runs like this:
(§1)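 Cells at 1×10^4/well, cultured overnight at 37 °C, were incubated 48 h with serially diluted compound. Viability was read by WST-1 absorbance (OD450/OD630).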
In general terms: Formazan colour is commonly taken as a measure of viable cells.

In data set [3] the test system is Hepatitis C virus. Nature of the data set: Antiviral activity against EGFP-fused HCV JFH-1 harboring K78E/E2-G451R/NS3-M260K/NS5A-T462I mutation infected in human Huh7.5.1 cells assessed as combination index after 2 days in presence of IFNalpha by qRT-PCR analysis. The format is functional, Hepacivirus hominis. In short, it runs like this: (§2)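 In HCVcc-infected Huh7.5.1 cells (1×10^4/well, overnight, 37 °C), compound was given at various concentrations alone or with the named approved antiviral. After 2 days HCV RNA was quantified by qRT-PCR to derive the combination index.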
For orientation: Real-time PCR tracks product formation cycle by cycle.

A short description of data set [4]: Selectivity index, ratio of CC50 for MDCK cells to EC50 for Gaussia tagged A/PR/08/34(H1N1) virus infected in MDCK cells. The conditions noted are these: dog, read-out: Ratio CC50/EC50. The format is toxicity, cell-based. In short, it runs like this:
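MDCK cells seeded at 1×10^5/well overnight, infected with A/PR/08/34(H1N1)-Gaussia luciferase at MOI 0.1, then given 0.05–20 µM compound immediately. Virus read by luminescence or qRT-PCR at 24 hpi; EC50 at 50% signal reduction. CC50 by WST-1 (OD450/OD630) after 48 h of serially diluted compound.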

Data set [5] has as its system Hepatitis C virus. Nature of the data set: Antiviral activity against GFP-fused HCV JFH-1 harboring K78E/E2-G451R/NS3-M260K/NS5A-T462I mutant infected in human Huh7.5.1 cells assessed as reduction in viral infection at 10 uM preincubated for 2 hrs followed by viral infection and measured after 48 hrs by epifluorescence microscopic analysis relative to control. The format is functional, Hepacivirus hominis. Details: scale not given: the % may be the effect or the level left. In short, it runs like this:
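Primary screen at 10 μM. Huh7.5.1 cells were pretreated 2 h, then infected with GFP-HCV (MOI 1). GFP intensity was checked by fluorescence microscopy at 48 h. Hits needed over 50% fluorescence decay before dose-response retesting.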

The nature of data set [6]: Cytotoxicity against African green monkey Vero cells infected with RSV assessed as decrease in cell viability after 48 hrs by WST1 assay. The conditions noted are these: chlorocebus sabaeus. The format is cell-based. In short, it runs like this:
as §1

Data set [7] deals with Hepatitis C virus. Nature of the data set: Antiviral activity against EGFP-fused HCV JFH-1 harboring K78E/E2-G451R/NS3-M260K/NS5A-T462I mutation infected in human Huh7.5.1 cells assessed as reduction in viral RNA level after 2 days in presence of ribavirin by qRT-PCR analysis. The note with it: Hepacivirus hominis. The format is functional, organism-based. In short, it runs like this:
(§3)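 Huh7.5.1 cells at 1×10^4/well, grown overnight at 37 °C. HCVcc was mixed with serially diluted compound (top 30 or 6 μM), given alone or with the named drug, and added to the cells. Viral RNA was read by qRT-PCR after 2 days. EC50 is the concentration giving 50% RNA reduction.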

The test system of data set [8] is Hepatitis C virus. Nature of the data set: Antiviral activity against EGFP-fused HCV JFH-1 harboring K78E/E2-G451R/NS3-M260K/NS5A-T462I mutation infected in human Huh7.5.1 cells assessed as reduction in viral RNA level after 2 days in presence of cyclosporin A by qRT-PCR analysis. Format: functional, organism-based. The note with it: Hepacivirus hominis. In short, it runs like this:
as §3

Data set [9] relates to Hepatitis C virus. Nature of the data set: Antiviral activity against EGFP-fused HCV JFH-1 harboring K78E/E2-G451R/NS3-M260K/NS5A-T462I mutation infected in human Huh7.5.1 cells assessed as combination index after 2 days in presence of telaprevir by qRT-PCR analysis. Format: functional, Hepacivirus hominis. In short, it runs like this:
as §2

The test system of data set [10] is Hepatitis C virus. Nature of the data set: Antiviral activity against EGFP-fused HCV JFH-1 harboring K78E/E2-G451R/NS3-M260K/NS5A-T462I mutation infected in human Huh7.5.1 cells assessed as combination index after 2 days in presence of boceprevir by qRT-PCR analysis. The format is functional, Hepacivirus hominis. In short, it runs like this:
as §2

Data set [11] is described as follows: Cytotoxicity against African green monkey Vero cells infected with SFTSV measured after 48 hrs by WST1 assay. The format is cell-based. The note with it: chlorocebus sabaeus. In short, it runs like this:
as §1

In data set [12] the target is T1, Membrane protein MLC1 (Homo sapiens) (UniProt Q15049).
T1 sequence (whole entry): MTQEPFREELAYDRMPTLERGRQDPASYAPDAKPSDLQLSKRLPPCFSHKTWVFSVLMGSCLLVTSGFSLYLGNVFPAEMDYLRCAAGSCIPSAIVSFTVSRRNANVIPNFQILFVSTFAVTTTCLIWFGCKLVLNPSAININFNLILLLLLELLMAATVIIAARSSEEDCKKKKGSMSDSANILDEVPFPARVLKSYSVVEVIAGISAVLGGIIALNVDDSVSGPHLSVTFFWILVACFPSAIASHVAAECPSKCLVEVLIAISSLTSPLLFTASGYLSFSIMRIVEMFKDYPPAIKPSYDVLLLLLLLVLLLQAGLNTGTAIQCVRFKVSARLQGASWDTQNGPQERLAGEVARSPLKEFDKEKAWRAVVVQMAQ
Nature of the data set: Binding affinity to MLC1 in human Huh7.5.1 cell lysate infected with HCV at 0.1 to 10 uM incubated for 1 hr followed by 10000 mJ/cm2 UV irradiation for 10 mins and subsequent addition of biotin-N3 measured after 1 hr by ABPP Gel-based by LC/MS/MS analysis. The format is subcellular.

The next data set deals with Influenza A virus. Nature of the data set: Antiviral activity against Gaussia tagged Influenza A virus (A/Puerto Rico/8/34(H1N1)) infected in MDCK cells assessed as inhibition of H1N1 replication measured at 24 hrs post infection by luciferase reporter gene assay. The note with it: A/Puerto Rico/8/1934(H1N1). Format: functional, organism-based. In short, it runs like this:
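MDCK cells at 1×10^5/well, cultured overnight, were infected with A/PR/8/34(H1N1)-Gaussia luciferase at MOI 0.1. Compound (0.05–20 µM) was added immediately. Luminescence or qRT-PCR was read at 24 hpi; EC50 is 50% reduction.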
In general terms: A reporter such as luciferase makes a cellular process visible.

Data set [13] deals with Inosine-5'-monophosphate dehydrogenase 2 (Homo sapiens) (UniProt P12268). Nature of the data set: Binding affinity to IMPDH2 (unknown origin).
Inosine-5'-monophosphate dehydrogenase 2 (Homo sapiens), sequence (P12268 2-514 limits assumed): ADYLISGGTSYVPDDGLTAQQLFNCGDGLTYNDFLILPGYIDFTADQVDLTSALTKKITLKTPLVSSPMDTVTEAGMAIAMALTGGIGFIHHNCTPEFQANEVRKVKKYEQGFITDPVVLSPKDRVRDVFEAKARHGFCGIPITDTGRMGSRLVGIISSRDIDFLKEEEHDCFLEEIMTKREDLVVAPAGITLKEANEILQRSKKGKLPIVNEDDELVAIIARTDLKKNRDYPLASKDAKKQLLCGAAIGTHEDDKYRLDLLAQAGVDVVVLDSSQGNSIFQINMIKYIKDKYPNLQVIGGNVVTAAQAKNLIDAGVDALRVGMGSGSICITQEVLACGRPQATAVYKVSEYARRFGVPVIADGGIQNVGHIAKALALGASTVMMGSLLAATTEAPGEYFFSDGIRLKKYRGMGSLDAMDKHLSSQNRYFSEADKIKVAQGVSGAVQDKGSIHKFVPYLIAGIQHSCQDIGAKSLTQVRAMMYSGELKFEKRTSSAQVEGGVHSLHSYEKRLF
The nature of data set [14]: Inhibition of C-terminal 6-His tagged recombinant human DHODH N-terminal domain delta29 mutant expressed in Escherichia coli BL21(DE3) using dihydroorotate as substrate measured every 30 secs for 6 mins by DCIP dye based assay. In short, it runs like this: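 Enzyme purified by HisTrap then size exclusion. Reaction started with 500 μM dihydroorotate. DCIP decrease read at 600 nm. Inhibition = (1 − Vi/V0) × 100. IC50 from 8–9 concentrations in triplicate by sigmoidal fit.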

For orientation: EC50 means the concentration at which the effect is half-maximal. By CC50 is commonly meant the concentration that lowers cell viability or growth by half. As usually defined, the IC50 is the concentration that inhibits the measured activity by half. Regarding `CCN(CC)c1ccc(Oc2ccc(-c3[nH]c4cccc(F)c4c(=O)c3C)cc2F)cc1`, the EC50 amounted to 0.26 µM in the data set with Chikungunya virus, 0.06 µM in data set [1] and 0.24 µM in the data set on Influenza A virus. Besides, the cytotoxic concentration (CC50) at 48 h in data set [2], in data set [6] and in data set [11] was greater than 2.5 µM throughout. Besides, the CI entry in the data set with Hepatitis C virus [3] was “>=10 - 50”; in the data set with Hepatitis C virus [9], “>=10 - 50”; in the data set with Hepatitis C virus [10], greater than 50. Further, in data set [4], the selectivity ratio is greater than 10. In addition, the Activity was greater than 50% in the data set on Hepatitis C virus [5], “Dose-dependent effect” in the data set with Hepatitis C virus [7] and “Dose-dependent effect” in the data set with Hepatitis C virus [8]. For the same molecule, in [12], the outcome was Active. Besides, the result in data set [13] was inactive. The IC50 in data set [14] was determined as 0.06 µM.
